In ChEMBL document CHEMBL1122650, “Synthesis and central nervous system properties of 2-[(alkoxycarbonyl)amino]-4(5)-phenyl-2-imidazolines” (J Med Chem, 1984):
Calls of active or inactive are those of the source. The rule behind the calls is not given here.

Columns and labels:
Mus musculus [1] = species on record: Mus musculus; assay: Mouse behavior activity was determined; ST = Stimulant(Weak); format: functional, organism-based
In short: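 Male Simonsen (ICR) fBR mice (18-24 g) given 3, 10, 30, 100, 300 or 1000 mg/kg ip as aqueous solution and observed for behaviour in groups of three.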

Mus musculus [2] = species on record: Mus musculus; assay: Inhibition of radioactive NE [3H]norepinephrine uptake into mouse heart; format: functional
In short: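 Mice received compound ip before iv [3H]NE. At 3 h after [3H]NE, hearts were removed, washed, weighed, dissolved in Protosol and counted as dpm per mg tissue. Dose-response curves derived by linear regression.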

Mus musculus [3] = assay: Compound was evaluated in vivo for reserpine hypothermia after oral administration in mouse. Minimum active dose was reported, with the percent reversal at 10 mg/kg in parenthesis.; format: functional
In short: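 Male HLa (ICR) BR mice (18-24 g), groups of eight, dosed ip with 5 mg/kg reserpine 2 h before oral test compound given as aqueous solution. Rectal temperature measured hourly; 1-4-h thermia assessed by analysis of variance.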

[4] = molecular target: Norepinephrine transporter (Rattus norvegicus, UniProt Q9WTR4); assay: Inhibition of the NE [3H]norepinephrine uptake by rat brain slices In vitro; format: tissue-based
Chain of Norepinephrine transporter (Q9WTR4 whole entry): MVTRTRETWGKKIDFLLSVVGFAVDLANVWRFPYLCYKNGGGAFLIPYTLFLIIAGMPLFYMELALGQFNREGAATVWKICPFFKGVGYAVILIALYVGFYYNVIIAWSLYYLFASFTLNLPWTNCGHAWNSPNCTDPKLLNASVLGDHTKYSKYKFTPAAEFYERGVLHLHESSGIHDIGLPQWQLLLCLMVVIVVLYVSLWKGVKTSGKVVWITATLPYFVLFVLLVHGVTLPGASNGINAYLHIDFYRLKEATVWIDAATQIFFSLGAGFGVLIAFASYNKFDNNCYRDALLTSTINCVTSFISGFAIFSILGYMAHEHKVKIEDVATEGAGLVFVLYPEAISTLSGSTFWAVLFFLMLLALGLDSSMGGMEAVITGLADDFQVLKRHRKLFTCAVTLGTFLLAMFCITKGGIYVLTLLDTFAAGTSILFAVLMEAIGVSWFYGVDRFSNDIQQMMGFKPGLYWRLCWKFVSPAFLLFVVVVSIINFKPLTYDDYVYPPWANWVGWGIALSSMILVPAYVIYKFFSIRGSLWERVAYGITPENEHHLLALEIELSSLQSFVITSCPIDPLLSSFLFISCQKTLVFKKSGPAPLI
In short: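 Rat cerebral cortex slices at 5 mg tissue/mL Krebs-Henseleit buffer, incubated at 37 °C; blanks incubated at 4 °C, controls without drug. After 20 min, incubation stopped by filtration and tissue radioactivity measured. IC50 taken from linear regression of uptake inhibition.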

Mus musculus [5] = species on record: Mus musculus; assay: Compound was evaluated for maximal electroshock antagonism (MES) against mice (values in parentheses indicates 95% confidence limits); format: functional
In short: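 Male HLa (ICR) BR mice, groups of eight to ten, given compound ip as aqueous solution 15 min before transcorneal electroshock (50 mA, 0.2 s). End point was abolition of tonic hind-limb extension; quantal ED50 derived by Litchfield-Wilcoxon.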

Mus musculus [6] = assay: Reserpine hypothermia antagonism in mouse administered perorally with 5 mg/kg of reserpine 2 hour prior to test compound administration; format: functional; details: route oral
Mus musculus [7] = species on record: Mus musculus; assay: Evaluated for antagonism of reserpine induced hypothermia; format: functional
In short: (§1)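 Male HLa (ICR) BR mice, 18-24 g, in groups of eight; reserpine 5 mg/kg ip given 2 h before oral test compound as aqueous solution. Rectal temperature taken hourly; 1-4-h hypothermia assessed by analysis of variance.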

[8] = Compound was evaluated for lethal dose in mouse in groups of ten (values in parentheses indicates 95% confidence limits); format: toxicity, organism-based; details: in vivo
[9] = HPLC capacity factor (k'); format: ADME
[10] = Lethal dose in mouse, in groups of ten; format: toxicity, organism-based; details: in vivo
Mus musculus [11] = species on record: Mus musculus; assay: Mouse behavior activity was determined; Depressant; format: functional, organism-based
In short: (§2)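 Male Simonsen (ICR) fBR mice, 18-24 g, groups of three, given 3, 10, 30, 100, 300 or 1000 mg/kg ip as aqueous solution and observed for behavioral profile; deaths followed up to 7 days.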

Mus musculus [12] = species on record: Mus musculus; assay: Compound was evaluated for maximal electroshock antagonism (MES) against mice; format: functional
In short: (§3)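 Male HLa (ICR) BR mice, groups of eight to ten, dosed ip (aqueous solution) 15 min before transcorneal electroshock (50 mA, 0.2 s). End point: abolition of tonic hind-limb extension; quantal ED50 by Litchfield-Wilcoxon.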

Mus musculus [13] = species on record: Mus musculus; assay: Righting ability was determined in mice before rapid rolling (unaroused); format: functional
In short: (§4)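 Male Simonsen (ICR) fBR mice, 18-24 g, groups of ten, dosed with aqueous compound. Righting ability checked before (unaroused) and after (aroused) rapid rolling in the hand; ED50 by Litchfield-Wilcoxon method.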

Mus musculus [14] = species on record: Mus musculus; assay: Righting ability was determined in mice before rapid rolling (unaroused);; format: functional; in short: as §4
Mus musculus [15] = species on record: Mus musculus; assay: Mouse behavior activity was determined; D=-Depressant.; format: functional, organism-based; in short: as §2
Mus musculus [16] = species on record: Mus musculus; assay: Righting ability was determined in mice after rapid rolling (aroused); format: functional; in short: as §4
Mus musculus [17] = species on record: Mus musculus; assay: Mouse behavior activity was determined; Dwk=Depressant (Weak); format: functional, organism-based; in short: as §2
Mus musculus [18] = species on record: Mus musculus; assay: Compound was evaluated for antagonism of reserpine induced hypothermia; I=inactive; format: functional, organism-based; in short: as §1
Mus musculus [19] = species on record: Mus musculus; assay: Compound was evaluated for maximal electroshock antagonism (MES) against mice; I=inactive; format: functional, organism-based; in short: as §3
Mus musculus [20] = assay: Compound was evaluated in vivo for reserpine hypothermia after oral administration in mouse. Minimum active dose was reported, with the percent reversal at 10 mg/kg; I=inactive; format: functional, organism-based; design: dose 10 mg/kg; in short: as §1
Mus musculus [21] = species on record: Mus musculus; assay: Compound was evaluated for maximal electroshock antagonism (MES) against mice; Inactive; format: functional, organism-based; in short: as §3
Mus musculus [22] = species on record: Mus musculus; assay: Mouse behavior activity was determined; D=Depressant; format: functional, organism-based; in short: as §2
Mus musculus [23] = species on record: Mus musculus; assay: Evaluated for antagonism of reserpine induced hypothermia;I= Inactive; format: functional, organism-based; in short: as §1
Mus musculus [24] = species on record: Mus musculus; assay: Compound was evaluated for antagonism of reserpine induced hypothermia; Inactive.; format: functional, organism-based; in short: as §1
Mus musculus [25] = assay: Compound was evaluated in vivo for reserpine hypothermia after oral administration in mouse Minimum active dose was reported; Inactive; format: functional, organism-based; in short: as §1
Mus musculus [26] = species on record: Mus musculus; assay: Mouse behavior activity was determined; Dwk= Depressant Weak.; format: functional, organism-based; in short: as §2
Mus musculus [27] = assay: Mouse behavior activity was determined; I=inactive at a dose of 50 mg/Kg; format: functional, organism-based

CN(C)CCC=C1c2ccccc2CCc2ccccc21 [AMITRIPTYLINE]
Mouse behavior activity (Mus musculus [1]): Partial stimulant
ED50 (Mus musculus [2]): 4.4 mg/kg
ED50 (Mus musculus [3]): 8 mg/kg
IC50 [4]: 2500 nM
ED50 (Mus musculus [5]): 14 mg/kg
Reserpine hypothermia (Mus musculus [6]): 0.15 mg/kg
HYPO (Mus musculus [7]): <0.5 mg/kg
LD50 [8]: 70 mg/kg

COC(=O)NC1=NC2(CCc3ccccc32)CN1 (configuration not stated)
Log k' [9]: 0.3
LD50 [10]: 700 mg/kg
Mouse behavior activity (Mus musculus [11]): Depressant
ED50 (Mus musculus [12]): 75 mg/kg
Loss of righting reflex (Mus musculus [13]): 200 mg/kg

COC(=O)NC1=NC(c2ccccc2C)CN1 (configuration not stated)
Loss of righting reflex (Mus musculus [14]): 144 mg/kg
Log k' [9]: 0.16
LD50 [10]: 300 mg/kg
Mouse behavior activity (Mus musculus [15]): Depressant
ED50 (Mus musculus [12]): 55 mg/kg
HYPO (Mus musculus [7]): >20 mg/kg
Loss of righting reflex (Mus musculus [16]): 172 mg/kg

COC(=O)NC1=NC(c2ccc(OC(C)=O)cc2)CN1C (configuration not stated)
Mouse behavior activity (Mus musculus [17]): Depressant - weak
HYPO (Mus musculus [18]): inactive
ED50 (Mus musculus [19]): inactive
Log k' [9]: 0.2
LD50 [10]: 700 mg/kg
ED50 (Mus musculus [20]): inactive

COC(=O)NC1=NC(c2ccccc2SC)CN1C (configuration not stated)
Log k' [9]: 0.63
LD50 [10]: 200 mg/kg
ED50 (Mus musculus [21]): inactive
Mouse behavior activity (Mus musculus [22]): Depressant
HYPO (Mus musculus [23]): inactive
Loss of righting reflex (Mus musculus [13]): 70 mg/kg

CCCCCCOC(=O)NC1=NC(c2ccc(Cl)cc2)CN1 (configuration not stated)
HYPO (Mus musculus [24]): inactive
Log k' [9]: 2.18
LD50 [10]: 200 mg/kg
ED50 (Mus musculus [21]): inactive
ED50 (Mus musculus [25]): inactive
Mouse behavior activity (Mus musculus [26]): Depressant - weak

COC(=O)NC1=NC(c2ccc(O)c(O)c2)CN1 (configuration not stated)
Log k' [9]: -1.51
Mouse behavior activity (Mus musculus [27]): inactive
HYPO (Mus musculus [7]): >20 mg/kg
LD50 [8]: > 1000 mg/kg
